For one series, the system named is humans. The conditions noted are these: exposure levels capable of fully blocking the GIPR; cited from earlier work.
The subject of series [1] is HFD-induced obese cynomolgus monkeys. The experiment in a line: Efficacy study in obese non-human primates. Type of series: in vivo, M. fascicularis. The following applies: 42-day daily SC treatment.
Series [2] can be described thus: Pharmacokinetics in Göttingen minipigs. It counts as in vivo. The following applies: female, minipig, plasma, sc, 3 nmol/kg. In a few lines: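 Two female Göttingen minipigs (30–35 kg) per test compound, each given a single SC dose of 3 nmol/kg (0.04 mL/kg) in the inguinal fold or behind the ear. Up to 10 blood samples were drawn via an ear-vein central venous catheter to 129 h into chilled EDTA tubes. Plasma (2000 RCF, 15 min, 4 °C) was frozen and assayed by LC-MS/MS. Half-life came from a one-phase exponential decay fit.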

In the case of `CC[C@H](C)[C@H](NC(=O)[C@H](CO)NC(=O)[C@H](Cc1ccc(O)cc1)NC(=O)[C@H](CC(=O)O)NC(=O)[C@H](CO)NC(=O)[C@@H](NC(=O)[C@H](Cc1ccccc1)NC(=O)[C@@H](NC(=O)CNC(=O)[C@@H](N)CCC(=O)O)[C@@H](C)O)[C@@H](C)CC)C(=O)N[C@@H](C)C(=O)N[C@@H](CCSC)C(=O)N[C@@H](CC(=O)O)C(=O)N[C@@H](CCCCN)C(=O)N[C@H](C(=O)N[C@@H](Cc1c[nH]cn1)C(=O)N[C@@H](CCC(N)=O)C(=O)N[C@@H](CCC(N)=O)C(=O)N[C@@H](CC(=O)O)C(=O)N[C@@H](Cc1ccccc1)C(=O)N[C@H](C(=O)N[C@@H](CC(N)=O)C(=O)N[C@@H](Cc1c[nH]c2ccccc12)C(=O)N[C@@H](CC(C)C)C(=O)N[C@@H](CC(C)C)C(=O)N[C@@H](C)C(=O)N[C@@H](CCC(N)=O)C(=O)N[C@@H](CCCCN)C(N)=O)C(C)C)[C@@H](C)CC` [GIP(3–30)NH2], the “nausea, comfort or other side effects” value in the series on humans is given as “no alterations in nausea, comfort, or any other side effects”. Take `CCCCCCCCCCCCCCCC(=O)N[C@@H](CCC(=O)NCCCC[C@H](NC(=O)[C@H](C)NC(=O)[C@H](C)NC(=O)[C@H](CCC(N)=O)NC(=O)CNC(=O)[C@H](CCC(=O)O)NC(=O)[C@H](CC(C)C)NC(=O)[C@H](Cc1ccc(O)cc1)NC(=O)[C@H](CO)NC(=O)[C@H](CO)NC(=O)[C@@H](NC(=O)[C@H](CC(=O)O)NC(=O)[C@H](CO)NC(=O)[C@@H](NC(=O)[C@H](Cc1ccccc1)NC(=O)[C@@H](NC(=O)CNC(=O)[C@H](CCC(=O)O)NC(=O)[C@H](C)NC(=O)[C@@H](N)Cc1cnc[nH]1)[C@@H](C)O)[C@@H](C)O)C(C)C)C(=O)N[C@@H](CCC(=O)O)C(=O)N[C@@H](Cc1ccccc1)C(=O)N[C@H](C(=O)N[C@@H](C)C(=O)N[C@@H](Cc1c[nH]c2ccccc12)C(=O)N[C@@H](CC(C)C)C(=O)N[C@H](C(=O)N[C@@H](CCCNC(=N)N)C(=O)NCC(=O)N[C@@H](CCCNC(=N)N)C(=O)NCC(=O)O)C(C)C)[C@@H](C)CC)C(=O)O` [Liraglutide]: the “tolerability / side effects” value in series [1] was “one NHP in the liraglutide monotreatment group that stopped eating and drinking”. One may read the AUC(0-inf) as the area under the concentration-time curve extrapolated to infinity. One may read the half-life as how long it takes for the measured level to halve. Read a low half-life as fast loss. Regarding `CC[C@H](C)[C@H](NC(=O)[C@H](CC(C)C)NC(=O)[C@H](Cc1c[nH]c2ccccc12)NC(=O)[C@H](CCC(N)=O)NC(=O)[C@@H](NC(=O)[C@H](Cc1ccccc1)NC(=O)[C@H](C)NC(=O)[C@H](CCCCNC(=O)COCCOCCNC(=O)COCCOCCNC(=O)CC[C@H](NC(=O)CCCCCCCCCCCCCCCCCCC(=O)O)C(=O)O)NC(=O)[C@H](CCC(N)=O)NC(=O)[C@H](C)NC(=O)[C@@H](NC(=O)[C@H](CCCCN)NC(=O)[C@H](CC(=O)O)NC(=O)[C@H](CC(C)C)NC(=O)C(C)(C)NC(=O)[C@@H](NC(=O)[C@H](CO)NC(=O)[C@H](Cc1ccc(O)cc1)NC(=O)[C@H](CC(=O)O)NC(=O)[C@H](CO)NC(=O)[C@@H](NC(=O)[C@H](Cc1ccccc1)NC(=O)[C@@H](NC(=O)CNC(=O)[C@H](CCC(=O)O)NC(=O)C(C)(C)NC(=O)[C@@H](N)Cc1ccc(O)cc1)[C@@H](C)O)[C@@H](C)O)[C@@H](C)CC)[C@@H](C)CC)C(C)C)C(=O)N[C@@H](C)C(=O)NCC(=O)NCC(=O)N1CCC[C@H]1C(=O)N[C@@H](CO)C(=O)N[C@@H](CO)C(=O)NCC(=O)N[C@@H](C)C(=O)N1CCC[C@H]1C(=O)N1CCC[C@H]1C(=O)N1CCC[C@H]1C(=O)N[C@@H](CO)C(N)=O` [Tirzepatide], in series [2], the AUC(0-inf) is 4.12 µM·h and the half-life was 83 h.

The values are drawn from PMC11382121 (Molecular Metabolism, 2024).
